Source: ChEMBL document CHEMBL3596186, “Synthesis and biological evaluation of diarylthiazole derivatives as antimitotic and antivascular agents with potent antitumor activity” (Bioorg Med Chem, 2015)
Calls of active or inactive are those of the source. The calls are words filed in the database; no cut-off is given here.

Assays:
[1] = Antiproliferative activity against human A2780S cells after 48 hrs by MTT assay; type: functional, cell-based; conditions: A2780, 48 h
In short: (§1)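 HCT116, HepG2, SMMC-7721, SK-OV-3 and A2780s grown in DMEM; A549 and MCF-7 in RPMI-1640; all with 10% FBS and penicillin/streptomycin at 37 °C, 5% CO2. Log-phase cells at 40,000-50,000 cells/mL treated with graded concentrations for 48 h. MTT 3 h, DMSO solubilization, A570. IC50 from percent growth versus untreated control; mean ± SEM of ≥3 independent dose-response experiments.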

HepG2 = assay: Antiproliferative activity against human HepG2 cells after 48 hrs by MTT assay; type: functional, cell-based; conditions: HepG2, 48 h; in short: as §1
HCT-116 [2] = assay: Antiproliferative activity against human HCT116 cells after 48 hrs by MTT assay; type: functional, cell-based; conditions: HCT-116, 48 h; in short: as §1
[3] = Antiproliferative activity against human […] cells after 48 hrs by MTT assay; type: functional, cell-based; in short: as §1
SK-OV-3 = assay: Antiproliferative activity against human SKOV3 cells after 48 hrs by MTT assay; type: functional, cell-based; conditions: SK-OV-3, 48 h; in short: as §1
Mus musculus [4] = assay: Toxicity in Balb/c athymic nude mouse xenografted with human HCT116 cells assessed as loss in body weight at 10 mg/kg, ip administered daily; type: organism-based, HCT-116; conditions: in vivo
In short: (§2)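 Female Balb/C athymic nude mice, 5-6 weeks old, bearing s.c. right-flank xenografts (cells in HBSS). Once tumors averaged 100 mm3, animals were randomized into groups of 6 and dosed i.p. once daily. Body weight was recorded every two days during treatment.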

Mus musculus [5] = assay: Toxicity in Balb/c athymic nude mouse xenografted with human SKOV3 cells assessed as loss in body weight at 10 mg/kg, ip administered daily; type: organism-based, SK-OV-3; conditions: in vivo; in short: as §2
HCT-116 [6] = assay: Antitumor activity against human HCT116 cells xenografted in Balb/c athymic nude mouse assessed as tumor growth inhibition at 10 mg/kg, ip administered daily after 42 days; type: functional; conditions: HCT-116, ip, 1008 h, read-out: TGI
In short: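 Female Balb/C athymic nude mice, 5-6 weeks old, given s.c. tumor cells in HBSS into the right flank. Once tumors averaged 100 mm3, animals were randomized into groups of 6 and given daily i.p. injections. Tumor volume (π/6 × length × width²) was measured every two days. Inhibition = (1 − treated/control tumor weight) × 100%, taken at day 42.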

[7] = Inhibition of pig microtubule polymerization after 30 mins by turbidimetric assay; parameters: species or system Sus scrofa
In short: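 Porcine-brain MAP-rich tubulin at 3 mg/mL preincubated 30 min at 4 °C in 0.1 M PIPES pH 6.9, 2 mM MgCl2, 0.5 mM EGTA. Compounds added 2 min before the run, then 1 mM GTP. Turbidity followed kinetically at 340 nm at 37 °C; assembly IC50 derived by Hamel's method.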

NCI-H1975 [8] = assay: Resistance ratio, ratio of IC50 for human gefitinib-resistant NCI-H1975 cells to IC50 for human HCC827 cells; type: functional
NCI-H1975 [9] = assay: Antiproliferative activity against human gefitinib-resistant NCI-H1975 cells after 48 hrs by MTT assay; type: functional, cell-based; conditions: NCI-H1975, 48 h
[10] = Antiproliferative activity against human doxorubicin-resistant MCF7 cells after 48 hrs by MTT assay; type: functional, cell-based; conditions: MCF7, 48 h
In short: (§3)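 MCF-7/ADR (doxorubicin-resistant) and A549/T (taxol-resistant) cells in RPMI-1640 with 10% FBS and penicillin/streptomycin. Log-phase cells at 40,000-50,000 cells/mL exposed to graded concentrations for 48 h. MTT 3 h, DMSO solubilization, absorbance 570 nm. IC50 from percent growth versus untreated control; mean ± SEM of ≥3 independent experiments.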

[11] = Antiproliferative activity against human HCC827 cells after 48 hrs by MTT assay; type: functional, cell-based; conditions: HCC827, 48 h
MCF7 [12] = assay: Resistance ratio, ratio of IC50 for human doxorubicin-resistant MCF7 cells to IC50 for human MCF7 cells; type: functional
In short: (§4)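 MTT assay: log-phase cells at 40,000-50,000 cells/mL in RPMI-1640 with 10% FBS, exposed to graded concentrations for 48 h, then MTT 3 h, DMSO solubilization, absorbance at 570 nm. IC50 from growth versus untreated control, at least three independent experiments. Ratio = resistant-line IC50 / parental-line IC50.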

Tubulin (Homo sapiens) = Tubulin (Homo sapiens) (UniProt P68371+Q9H4B7+P0DPH7+P68366+Q13509+Q71U36+P04350+Q3ZCM7+P07437+P68363+Q9BQE3+Q6PEY2+Q13885+Q9BVA1+Q9BUF5); assay: Binding affinity to tubulin in human HepG2 cells at 5 uM after 4 hrs by EBI competition assay; type: cell-based
In short: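 HepG2 cells seeded at 500,000 cells/well, allowed to adhere, then treated with compound for 4 h. EBI added at 100 µM for 1.5 h. Cell extracts (about 20 µg protein) run on 10% SDS-PAGE, blotted to PVDF, probed with anti-β-tubulin, detected by ECL with GAPDH as loading control. Read-out is loss of the faster-migrating β-tubulin–EBI adduct band.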

A549 [13] = assay: Resistance ratio, ratio of IC50 for human taxol-resistant A549 cells to IC50 for human A549 cells; type: functional; in short: as §4
A549 [14] = assay: Antiproliferative activity against human taxol-resistant A549 cells after 48 hrs by MTT assay; type: functional, cell-based; conditions: A549, 48 h; in short: as §3
A549 [15] = assay: Antiproliferative activity against human A549 cells after 48 hrs by MTT assay; type: functional, cell-based; conditions: A549, 48 h; in short: as §1
MCF7 [16] = assay: Antiproliferative activity against human MCF7 cells after 48 hrs by MTT assay; type: functional, cell-based; conditions: MCF7, 48 h; in short: as §1

| SMILES | IC50 [1] [µM] | IC50 (HepG2) [µM] | IC50 (HCT-116 [2]) [µM] | IC50 [3] [µM] | IC50 (SK-OV-3) [µM] | further results |
| --- | --- | --- | --- | --- | --- | --- |
| CCOc1ccc(-c2nc(NS(=O)(=O)c3ccc(C)c(C)c3)sc2-c2cc(OC)c(OC)c(OC)c2)cc1 | > 5 | > 5 | > 5 | > 5 | > 5 |  |
| CCOc1ccc(-c2nc(NC(C)=O)sc2-c2cc(OC)c(OC)c(OC)c2)cc1 | 0.0102 | 0.0609 | 0.0102 | 0.013 | 0.167 |  |
| O=c1[nH]cc(F)c(=O)[nH]1 [FLUOROURACIL] |  |  |  |  |  | Activity (Mus musculus [4]): Toxic; Activity (Mus musculus [5]): Toxic; inhibition in vivo at 10 mg/kg (HCT-116 [6]): 37.3% |
| CCOc1ccc(-c2nc(NS(=O)(=O)c3ccsc3Cl)sc2-c2cc(OC)c(OC)c(OC)c2)cc1 | > 5 | > 5 | > 5 | > 5 | > 5 |  |
| CCOc1ccc(-c2nc(C(C)(C)C)sc2-c2cc(OC)c(OC)c(OC)c2)cc1 | > 5 | > 5 | > 5 | > 5 | > 5 |  |
| CCOc1ccc(-c2ncsc2-c2cc(OC)c(OC)c(OC)c2)cc1 | 0.086 | 0.065 | 0.062 | 0.128 | 0.01 | IC50 [7]: 3.55 µM; Ratio IC50 (NCI-H1975 [8]): 2.38; IC50 (NCI-H1975 [9]): 1.11 µM; IC50 [10]: 1.56 µM; IC50 [11]: 0.469 µM; Ratio IC50 (MCF7 [12]): 1.3; Activity (Tubulin (Homo sapiens)): inactive; Ratio IC50 (A549 [13]): 0.45; IC50 (A549 [14]): 0.425 µM; IC50 (A549 [15]): 0.696 µM; IC50 (MCF7 [16]): 1.16 µM |
| CCOc1ccc(-c2nc(N(CC)CC)sc2-c2cc(OC)c(OC)c(OC)c2)cc1 | > 5 | > 5 | > 5 | > 5 | > 5 |  |
| CCCC(=O)Nc1nc(-c2ccc(OCC)cc2)c(-c2cc(OC)c(OC)c(OC)c2)s1 | 0.018 | 0.0768 | 0.018 | 0.011 | 0.105 | IC50 [7]: 9.04 µM; Activity (Tubulin (Homo sapiens)): inactive |
| CCOc1ccc(-c2nc(C(OCC)OCC)sc2-c2cc(OC)c(OC)c(OC)c2)cc1 | > 5 | > 5 | > 5 | > 5 | > 5 |  |
| CCOc1ccc(-c2nc(C=O)sc2-c2cc(OC)c(OC)c(OC)c2)cc1 | 0.104 | 0.05 | 0.048 | 0.106 | 0.009 | IC50 [7]: > 10 µM |
| CCOc1ccc(-c2sc(N)nc2-c2cc(OC)c(OC)c(OC)c2)cc1 | 0.0086 | 0.0083 | 0.0092 | 0.01 | 0.0084 |  |
| CCOc1ccc(-c2nc(NC(=O)CC)sc2-c2cc(OC)c(OC)c(OC)c2)cc1 | 0.0051 | 0.0406 | 0.0505 | 0.0108 | 0.0604 | IC50 [7]: > 10 µM |
| COc1cc2c(c(OC)c1OC)-c1ccc(OC)c(=O)cc1[C@@H](NC(C)=O)CC2 [COLCHICINE] |  |  |  |  |  | IC50 [7]: 5.02 µM |
| CCOc1ccc(-c2nc(NC(=O)C(C)C)sc2-c2cc(OC)c(OC)c(OC)c2)cc1 | 0.0225 | 0.177 | 0.0225 | 0.0652 | 0.0852 |  |
| CCOc1ccc(-c2nc(C)sc2-c2cc(OC)c(OC)c(OC)c2)cc1 | 0.106 | 0.368 | 0.064 | 0.126 | 0.068 | IC50 [7]: > 10 µM |
| C=CCN(CC=C)c1nc(-c2ccc(OCC)cc2)c(-c2cc(OC)c(OC)c(OC)c2)s1 | > 5 | > 5 | > 5 | > 5 | > 5 |  |
| CCOc1ccc(-c2nc(N(Cc3ccccc3)Cc3ccccc3)sc2-c2cc(OC)c(OC)c(OC)c2)cc1 | > 5 | > 5 | > 5 | > 5 | > 5 |  |
| CCOc1ccc(-c2nc(NS(=O)(=O)c3ccc(Br)cc3C(F)(F)F)sc2-c2cc(OC)c(OC)c(OC)c2)cc1 | > 5 | > 5 | > 5 | > 5 | > 5 |  |
| CCOc1ccc(-c2nc(N(C)C)sc2-c2cc(OC)c(OC)c(OC)c2)cc1 | > 5 | > 5 | > 5 | > 5 | > 5 |  |
| CCOC(=O)c1nc(-c2ccc(OCC)cc2)c(-c2cc(OC)c(OC)c(OC)c2)s1 | > 5 | > 5 | > 5 | > 5 | > 5 |  |
| COc1cccc2c1C(=O)c1c(O)c3c(c(O)c1C2=O)C[C@@](O)(C(=O)CO)C[C@@H]3O[C@H]1C[C@H](N)[C@H](O)[C@H](C)O1 [DOXORUBICIN] |  |  |  |  |  | IC50 [10]: 5.3 µM |
| COc1ccc(-c2nc(N)sc2-c2cc(OC)c(OC)c(OC)c2)cc1 | 0.014 | 0.0506 | 0.0937 | 0.009 | 0.11 |  |
| COc1ccc(/C=C\c2cc(OC)c(OC)c(OC)c2)cc1O [COMBRETASTATIN A4] |  |  |  |  |  | IC50 [7]: 5.91 µM |
| CCOc1ccc(-c2nc(NS(=O)(=O)c3ccc(OC)c(F)c3)sc2-c2cc(OC)c(OC)c(OC)c2)cc1 | > 5 | > 5 | > 5 | > 5 | > 5 |  |
| CCCN(CCC)c1nc(-c2ccc(OCC)cc2)c(-c2cc(OC)c(OC)c(OC)c2)s1 | > 5 | > 5 | > 5 | > 5 | > 5 |  |
| CCOc1ccc(-c2nc(NS(=O)(=O)c3ccc([N+](=O)[O-])cc3OC)sc2-c2cc(OC)c(OC)c(OC)c2)cc1 | > 5 | > 5 | > 5 | > 5 | > 5 |  |
| CCNC(=O)Nc1nc(-c2ccc(OCC)cc2)c(-c2cc(OC)c(OC)c(OC)c2)s1 | 0.0013 | 0.0307 | 0.0221 | 0.0106 | 0.0292 | IC50 [7]: 3.9 µM; Ratio IC50 (NCI-H1975 [8]): 0.35; IC50 (NCI-H1975 [9]): 0.22 µM; IC50 [10]: 0.727 µM; IC50 [11]: 0.623 µM; Ratio IC50 (MCF7 [12]): 1.7; Activity (Tubulin (Homo sapiens)): inactive; Ratio IC50 (A549 [13]): 0.64; IC50 (A549 [14]): 0.14 µM; IC50 (A549 [15]): 0.103 µM; IC50 (MCF7 [16]): 0.417 µM |
